{"source": "ChEMBL document CHEMBL1152541", "about": "“Staurosporine tethered peptide ligands that target cAMP-dependent protein kinase (PKA): optimization and selectivity profiling” (Bioorg Med Chem, 2009)", "key": {"[1]": {"test_system": "Serine/threonine-protein kinase B-raf (Homo sapiens), P15056 [V600E]", "experiment": "Binding affinity to human BRAF V600E mutant at 500 nM by cell-based competition binding assay relative to control in presence of DTT", "outline": "(§1)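 Kinase binding profiling ran on a commercial (Ambit) competitive binding screen against a panel of 90 kinases. The screen used reducing conditions with 7.5 mM DTT. To withstand the DTT, the bivalent ligand was tested as its amide isostere, with the disulfide replaced. A staurosporine derivative carrying a 3 β-alanine linker was run as the reference compound.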"}, "[2]": {"molecular_target": "RAF proto-oncogene serine/threonine-protein kinase (Homo sapiens) (UniProt P04049)", "experiment": "Binding affinity to human RAF1 at 500 nM by cell-based competition binding assay relative to control in presence of DTT"}, "[3]": {"molecular_target": "Hepatocyte growth factor receptor (Homo sapiens) (UniProt P08581)", "experiment": "Binding affinity to human MET at 500 nM by cell-based competition binding assay relative to control in presence of DTT"}, "[4]": {"molecular_target": "Serine/threonine-protein kinase PAK 4 (Homo sapiens) (UniProt O96013)", "experiment": "Binding affinity to human PAK4 at 500 nM by cell-based competition binding assay relative to control in presence of DTT"}, "[5]": {"molecular_target": "Serine/threonine-protein kinase PLK1 (Homo sapiens) (UniProt P53350)", "experiment": "Binding affinity to human PLK1 at 500 nM by cell-based competition binding assay relative to control in presence of DTT"}, "[6]": {"molecular_target": "Phosphatidylinositol 4-phosphate 3-kinase C2 domain-containing subunit beta (Homo sapiens) (UniProt O00750)", "experiment": "Binding affinity to human PIK3C2beta at 500 nM by cell-based competition binding assay relative to control in presence of DTT"}, "[7]": {"molecular_target": "RAC-beta serine/threonine-protein kinase (Homo sapiens) (UniProt P31751)", "experiment": "Binding affinity to human AKT2 at 200 nM by cell-based competition binding assay relative to control in presence of DTT", "outline": "as §1"}, "[8]": {"molecular_target": "MAP kinase-interacting serine/threonine-protein kinase 2 (Homo sapiens) (UniProt Q9HBH9)", "experiment": "Binding affinity to human MKNK2 at 200 nM by cell-based competition binding assay relative to control in presence of DTT"}, "[9]": {"molecular_target": "ALK tyrosine kinase receptor (Homo sapiens) (UniProt Q9UM73)", "experiment": "Binding affinity to human ALK at 200 nM by cell-based competition binding assay relative to control in presence of DTT", "outline": "as §1"}, "[10]": {"molecular_target": "RAC-alpha serine/threonine-protein kinase (Homo sapiens) (UniProt P31749)", "experiment": "Binding affinity to human AKT1 at 200 nM by cell-based competition binding assay relative to control in presence of DTT", "outline": "as §1"}, "[11]": {"molecular_target": "T1, Serine/threonine-protein kinase STK11 (Homo sapiens) (UniProt Q15831)", "T1 sequence (whole entry)": "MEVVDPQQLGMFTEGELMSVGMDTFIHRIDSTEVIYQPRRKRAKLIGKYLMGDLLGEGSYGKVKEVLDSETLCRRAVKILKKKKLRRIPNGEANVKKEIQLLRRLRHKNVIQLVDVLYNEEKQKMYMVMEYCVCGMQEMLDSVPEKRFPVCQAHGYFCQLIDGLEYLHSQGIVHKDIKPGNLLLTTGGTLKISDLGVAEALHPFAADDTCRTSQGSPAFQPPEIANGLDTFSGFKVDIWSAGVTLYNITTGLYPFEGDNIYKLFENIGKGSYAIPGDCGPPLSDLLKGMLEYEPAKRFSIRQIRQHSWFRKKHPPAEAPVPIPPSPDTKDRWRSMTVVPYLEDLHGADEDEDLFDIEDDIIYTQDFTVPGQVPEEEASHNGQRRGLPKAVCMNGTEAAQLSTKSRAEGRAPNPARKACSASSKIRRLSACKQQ", "experiment": "Binding affinity to human LKB1 at 200 nM by cell-based competition binding assay relative to control in presence of DTT", "outline": "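Competition binding screen (Ambit) across a panel of 90 kinases, scoring test ligand displacement of each kinase's binding relative to control. The screen ran under reducing conditions with 7.5 mM DTT.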"}, "[12]": {"molecular_target": "T2, Tyrosine-protein kinase ZAP-70 (Homo sapiens) (UniProt P43403)", "T2 sequence (whole entry)": "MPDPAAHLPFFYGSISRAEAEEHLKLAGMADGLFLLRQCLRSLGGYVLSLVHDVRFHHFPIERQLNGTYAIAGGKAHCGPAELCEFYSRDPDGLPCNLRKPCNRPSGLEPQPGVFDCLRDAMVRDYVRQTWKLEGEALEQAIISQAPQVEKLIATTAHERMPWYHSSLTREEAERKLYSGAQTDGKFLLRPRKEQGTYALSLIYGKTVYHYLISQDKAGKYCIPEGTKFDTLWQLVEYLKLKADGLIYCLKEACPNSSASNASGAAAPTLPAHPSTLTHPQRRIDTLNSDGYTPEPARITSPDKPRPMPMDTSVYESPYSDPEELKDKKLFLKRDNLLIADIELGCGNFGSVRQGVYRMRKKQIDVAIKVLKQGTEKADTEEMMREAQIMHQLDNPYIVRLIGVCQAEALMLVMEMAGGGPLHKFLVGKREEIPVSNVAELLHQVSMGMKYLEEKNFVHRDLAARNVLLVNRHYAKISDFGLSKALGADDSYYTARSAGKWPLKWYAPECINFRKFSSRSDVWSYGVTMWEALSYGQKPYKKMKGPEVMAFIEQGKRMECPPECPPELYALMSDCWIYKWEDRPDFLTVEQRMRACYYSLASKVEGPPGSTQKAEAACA", "experiment": "Binding affinity to human ZAP70 at 200 nM by cell-based competition binding assay relative to control in presence of DTT"}, "[13]": {"molecular_target": "Serine/threonine-protein kinase pim-3 (Homo sapiens) (UniProt Q86V86)", "experiment": "Binding affinity to human PIM3 at 200 nM by cell-based competition binding assay relative to control in presence of DTT"}, "[14]": {"molecular_target": "Serine/threonine-protein kinase PLK3 (Homo sapiens) (UniProt Q9H4B4)", "experiment": "Binding affinity to human PLK3 at 200 nM by cell-based competition binding assay relative to control in presence of DTT"}, "[15]": {"molecular_target": "ALK tyrosine kinase receptor (Homo sapiens) (UniProt Q9UM73)", "experiment": "Binding affinity to human ALK at 50 nM by cell-based competition binding assay relative to control in presence of DTT", "outline": "as §1"}, "[16]": {"molecular_target": "Receptor tyrosine-protein kinase erbB-4 (Homo sapiens) (UniProt Q15303)", "experiment": "Binding affinity to human ERBB4 at 50 nM by cell-based competition binding assay relative to control in presence of DTT", "outline": "(§2)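 Commercial (Ambit) competitive kinase-binding panel of 90 kinases measured the binding profile. Run under reducing conditions of 7.5 mM DTT. Binding is expressed relative to control.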"}, "[17]": {"molecular_target": "Serine/threonine-protein kinase pim-1 (Homo sapiens) (UniProt P11309)", "experiment": "Binding affinity to human PIM1 at 50 nM by cell-based competition binding assay relative to control in presence of DTT"}, "[18]": {"molecular_target": "Fibroblast growth factor receptor 3 (Homo sapiens) (UniProt P22607)", "experiment": "Binding affinity to human FGFR3 at 50 nM by cell-based competition binding assay relative to control in presence of DTT", "outline": "as §2"}, "[19]": {"molecular_target": "Platelet-derived growth factor receptor alpha (Homo sapiens) (UniProt P16234)", "experiment": "Binding affinity to human PDGFRalpha at 50 nM by cell-based competition binding assay relative to control in presence of DTT"}}, "note": "*1 amine or outer side, *2 acyl side, *3 side chain or, on linkers, in order; H or OH if unused. Where a SMILES comes first, the peptide text is derived from it. Bridges are numbered along the chain shown (N, C = ends). [ ]: non-standard residue; d: D form. The star is where a group is joined. Staurosporine = CO[C@@H]1[C@H](N(C)*)C[C@H]2O[C@]1(C)n1c3ccccc3c3c4c(c5c6ccccc6n2c5c31)C(=O)NC4; Suc = O=C(CCC(=O)[*:2])[*:1]; Dap = NC[C@H](N)C(=O)O; βAla = NCCC(=O)O"}
{"smiles": "CO[C@@H]1[C@H](N(C)C(=O)CCC(=O)NCCC(=O)NCCC(=O)NCCC(N)=O)C[C@H]2O[C@]1(C)n1c3ccccc3c3c4c(c5c6ccccc6n2c5c31)C(=O)NC4", "values": [{"measurement": "Activity", "setting": "[1]", "value": 94, "unit": "%"}, {"measurement": "Activity", "setting": "[2]", "value": 73, "unit": "%"}, {"measurement": "Activity", "setting": "[3]", "value": 46, "unit": "%"}, {"measurement": "Activity", "setting": "[4]", "value": 34, "unit": "%"}, {"measurement": "Activity", "setting": "[5]", "value": 85, "unit": "%"}, {"measurement": "Activity", "setting": "[6]", "value": 98, "unit": "%"}]}
{"smiles": "CO[C@@H]1[C@H](N(C)C(=O)CCC(=O)NCCC(=O)NCCC(=O)NCCC(=O)NCCC(=O)NCCC(=O)NCCC(=O)NCCC(=O)N[C@H]2CSSC[C@@H](C(=O)NCC(N)=O)NC(=O)CNC(=O)[C@H](Cc3ccccc3)NC(=O)[C@H](C(C)C)NC(=O)[C@H](CCCNC(=N)N)NC(=O)[C@H](Cc3ccccc3)NC(=O)[C@H](C(C)C)NC2=O)C[C@H]2O[C@]1(C)n1c3ccccc3c3c4c(c5c6ccccc6n2c5c31)C(=O)NC4", "note": "({Staurosporine-Suc-βAla-βAla-βAla-βAla-βAla-βAla-βAla}-CVFRVFGCG-NH2; disulfide 1-8)", "values": [{"measurement": "Activity", "setting": "[7]", "value": 100, "unit": "%"}, {"measurement": "Activity", "setting": "[8]", "value": 57, "unit": "%"}, {"measurement": "Activity", "setting": "[9]", "value": 60, "unit": "%"}, {"measurement": "Activity", "setting": "[10]", "value": 100, "unit": "%"}, {"measurement": "Activity", "setting": "[11]", "value": 81, "unit": "%"}, {"measurement": "Activity", "setting": "[12]", "value": 16, "unit": "%"}, {"measurement": "Activity", "setting": "[13]", "value": 26, "unit": "%"}, {"measurement": "Activity", "setting": "[14]", "value": 100, "unit": "%"}]}
{"smiles": "CO[C@@H]1[C@H](N(C)C(=O)CCC(=O)NCCC(=O)NCCC(=O)NCCC(=O)NCCC(=O)NCCC(=O)NCCC(=O)NCCC(=O)N[C@H]2CNC(=O)C[C@@H](C(N)=O)NC(=O)CNC(=O)[C@H](Cc3ccccc3)NC(=O)[C@H](C(C)C)NC(=O)[C@H](CCCNC(=N)N)NC(=O)[C@H](Cc3ccccc3)NC(=O)[C@H](C(C)C)NC2=O)C[C@H]2O[C@]1(C)n1c3ccccc3c3c4c(c5c6ccccc6n2c5c31)C(=O)NC4", "note": "({Staurosporine-Suc-βAla-βAla-βAla-βAla-βAla-βAla-βAla}-[Dap]VFRVFGD-NH2; lactam 1-8)", "values": [{"measurement": "Activity", "setting": "[15]", "value": 92, "unit": "%"}, {"measurement": "Activity", "setting": "[16]", "value": 100, "unit": "%"}, {"measurement": "Activity", "setting": "[17]", "value": 79, "unit": "%"}, {"measurement": "Activity", "setting": "[18]", "value": 100, "unit": "%"}, {"measurement": "Activity", "setting": "[19]", "value": 100, "unit": "%"}]}
